In article PMC3946992 (Journal of molecular biology, 2013) one finds Kd data, which are given here for 4 compounds.

Common to all, as to experiment: isothermal titration calorimetry
Common to all, as to assay type: binding

Assay [1] has as its target T1, p48 (Homo sapiens, UniProt P49642).
T1 sequence (P49642 1-420): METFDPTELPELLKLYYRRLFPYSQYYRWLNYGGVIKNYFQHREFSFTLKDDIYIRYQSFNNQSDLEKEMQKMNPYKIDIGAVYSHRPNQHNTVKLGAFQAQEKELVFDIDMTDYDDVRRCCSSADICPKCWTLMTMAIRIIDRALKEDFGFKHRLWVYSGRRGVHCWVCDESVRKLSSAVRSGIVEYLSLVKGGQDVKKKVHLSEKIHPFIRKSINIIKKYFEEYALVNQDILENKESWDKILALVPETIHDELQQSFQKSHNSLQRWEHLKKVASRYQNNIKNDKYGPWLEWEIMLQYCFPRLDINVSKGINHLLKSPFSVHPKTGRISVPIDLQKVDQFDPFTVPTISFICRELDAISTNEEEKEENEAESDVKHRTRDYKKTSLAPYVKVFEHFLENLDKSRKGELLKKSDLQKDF
An outline of the steps:
(§1)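 Recombinant human p48 (full length, site-directed point mutants, or residues 1–408 lacking 360–379) is His-tagged in E. coli BL21(DE3), tag-cleaved with H3C protease, then purified by nickel, heparin and S200 chromatography. Protein at 20–30 μM is put in 20 mM HEPES pH 7.2, 100 mM NaCl with 3-fold molar excess MnCl2 and titrated with 400 μM UTP (1 initial plus 28 injections). Kd comes from a single-site nonlinear least-squares fit, ± standard deviation.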

The target of assay [2] is T2, p48 (Homo sapiens, UniProt P49642, K318A).
T2 sequence (P49642 1-420 K318A): T1 sequence (P49642 1-420) with K318A
An outline of the steps:
as §1

For assay [3], the target named is T3, p48 (Homo sapiens, UniProt P49642, D111N).
T3 sequence (P49642 1-420 D111N): T1 sequence (P49642 1-420) with D111N
In outline:
as §1

Another assay concerns the target T4, p48ΔL (Homo sapiens, UniProt P49642, DEL360-379).
T4 sequence (P49642 with tags, fused parts or gaps DEL360-379): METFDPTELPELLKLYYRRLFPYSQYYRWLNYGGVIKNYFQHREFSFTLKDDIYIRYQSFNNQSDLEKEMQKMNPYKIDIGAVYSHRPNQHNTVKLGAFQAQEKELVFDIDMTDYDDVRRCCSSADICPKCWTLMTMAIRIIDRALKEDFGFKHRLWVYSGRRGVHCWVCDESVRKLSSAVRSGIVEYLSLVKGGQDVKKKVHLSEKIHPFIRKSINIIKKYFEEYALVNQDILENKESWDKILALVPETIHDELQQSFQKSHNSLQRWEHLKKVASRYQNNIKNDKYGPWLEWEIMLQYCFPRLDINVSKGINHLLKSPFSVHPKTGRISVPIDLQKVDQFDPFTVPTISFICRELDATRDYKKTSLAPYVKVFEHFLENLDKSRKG
In outline:
as §1

For the next assay, the target named is T5, p48/p58 (Homo sapiens, UniProt P49642).
T5 sequence (P49642 1-420): T1 sequence (P49642 1-420)
T5 sequence (P49643 1-509 partner): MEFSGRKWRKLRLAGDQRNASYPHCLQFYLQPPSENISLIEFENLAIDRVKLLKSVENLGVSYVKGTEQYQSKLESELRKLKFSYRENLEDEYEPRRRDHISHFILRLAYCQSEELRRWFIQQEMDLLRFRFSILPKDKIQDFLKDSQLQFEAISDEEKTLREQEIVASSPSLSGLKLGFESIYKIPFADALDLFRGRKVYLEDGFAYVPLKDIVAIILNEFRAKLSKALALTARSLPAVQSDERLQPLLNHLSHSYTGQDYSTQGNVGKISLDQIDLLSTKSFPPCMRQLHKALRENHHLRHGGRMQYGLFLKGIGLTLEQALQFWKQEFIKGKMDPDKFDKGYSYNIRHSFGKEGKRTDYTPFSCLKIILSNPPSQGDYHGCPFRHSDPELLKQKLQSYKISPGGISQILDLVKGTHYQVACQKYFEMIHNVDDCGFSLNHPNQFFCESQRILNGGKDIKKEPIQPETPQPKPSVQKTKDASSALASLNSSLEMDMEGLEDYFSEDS
An outline of the steps: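 Recombinant human p48/p58 primase heterodimer is exchanged into 20 mM HEPES pH 7.2, 100 mM NaCl. Protein at 20–30 μM, pre-mixed with 3-fold molar excess MnCl2, is titrated by ITC with 400 μM nucleotide (UTP) in an initial injection plus 28 further injections. Kd comes from fitting a single-site binding model by nonlinear least squares, ± standard deviation.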

For assay [4], the target named is T6, p48 (Homo sapiens, UniProt P49642, H315A).
T6 sequence (P49642 1-420 H315A): T1 sequence (P49642 1-420) with H315A
An outline of the steps:
as §1

Assay [5] deals with T7, p48 (Homo sapiens, UniProt P49642, D109N).
T7 sequence (P49642 1-420 D109N): T1 sequence (P49642 1-420) with D109N
In outline: as §1

Assay [6] deals with T8, p48 (Homo sapiens, UniProt P49642, D306N).
T8 sequence (P49642 1-420 D306N): T1 sequence (P49642 1-420) with D306N
In outline: as §1

Molecules are shown by their SMILES. Substitutions are numbered along the chain they refer to.

On to `Nc1nc2c(ncn2[C@@H]2O[C@H](COP(=O)(O)OP(=O)(O)OP(=O)(O)O)[C@@H](O)[C@H]2O)c(=O)[nH]1` [GTP], for which the Kd (usually the concentration at which binding is half-saturated) at p48 [1] came out at 13 µM.
As to `O=c1ccn([C@@H]2O[C@H](COP(=O)(O)OP(=O)(O)OP(=O)(O)O)[C@@H](O)[C@H]2O)c(=O)[nH]1` [UTP], the Kd at p48 [2] turned out to be 49 µM; on p48 [3], 54 µM; on p48 [1], 11 µM; on p48ΔL, 12.5 ± 0.72 µM; on p48/p58, 20 µM; on p48 [4], 22 µM. Moreover, the values for the Kd on p48 [5] and on p48 [6] were 74 µM and 48 µM, respectively.
At p48 [1], `Nc1ncnc2c1ncn2[C@@H]1O[C@H](COP(=O)(O)OP(=O)(O)OP(=O)(O)O)[C@@H](O)[C@H]1O` [ATP] registered a Kd of 13 µM.
At p48 [1], `Nc1ccn([C@@H]2O[C@H](COP(=O)(O)OP(=O)(O)OP(=O)(O)O)[C@@H](O)[C@H]2O)c(=O)n1` [CTP] showed a Kd of 15 µM.
